# Insulin prom act – TRM-6 insulin promoter activation | AID 1296 | activation, % at 2 µM | TRM-6 cells (human fetal islet line), insulin promoter eGFP reporter, imaging; plate-scaled: unstimulated 0, stimulated control 100 | 130,000 compounds, 0.81% hits;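 active = activation at 2 µM above a set limit, confirmed on inspection of the cell images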;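 note: share of cells whose green reporter signal exceeds an intensity cutoff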
#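 test system = TRM-6 insulin promoter–eGFP reporter cells | benchmarks = stimulated versus unstimulated wells as plate controls | read-out basis = percent cells above green-intensity threshold, converted to percent activation versus plate controls | detection = fixed-cell fluorescence microscopy, eGFP plus Hoechst | incubation = tamoxifen pre-incubation 15 h overnight, then compound exposure 48 h at 37 °C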
# An asterisk follows results filed as active. This excerpt belongs to a sample that is enriched for hits.
SMILES,Insulin prom act
COc1ccc(OCc2nc(N)nc(Nc3ccc(C)cc3)n2)cc1,-5
CC(=O)c1cccc(NC(=O)/C=C/c2ccc([N+](=O)[O-])s2)c1,614*
Cc1ccc(SC(C)C(=O)Nc2ccccc2C(=O)N2CCOCC2)cc1 (stereo not drawn),83*
Cc1cc(C(=O)OCC(=O)Nc2ccc(S(=O)(=O)N3CCOCC3)cc2)c(C)o1,-3
COc1ccc(CCc2nnc(CCC(=O)NCc3cnc4ccccn34)o2)cc1,-9
CCOC(=O)NC(c1ccccc1)C1CCCCC1=O (stereo not drawn),-8
CCOC(=O)C1CCCN(CCC(=O)Nc2ccc(C)cc2)C1 (stereo not drawn),528*
CC(C)c1ccc2c(c1)C1Cc3ccccc3C1N2 (stereo not drawn),137
Cc1ccccc1OCc1n[nH]c(=S)n1Cc1ccccc1,0
CC(C)Cc1ccc(C(C)C(=O)O)cc1 (stereo not drawn),5
CCOC(=O)C1CCCN(C(=S)Nc2ccc(OC)cc2)C1 (stereo not drawn),0
CCCn1c(C)cc(C(=O)CSc2nc3nc(C)cc(C)n3n2)c1C,-6
CCCn1c(C)cc(C(=O)COc2ccc(-c3nnco3)cc2)c1C,0
CS(=O)(=O)N(CC(N)=O)c1ccc(F)c(Cl)c1,277
C=C(C)Cn1c(SCC(=O)O)nnc1-c1ccc(OC)cc1,-3
CCOc1cc(CNCCCN2CCOCC2)ccc1OCC(=O)NC(C)(C)C,-6
N#CCCn1cc(C(=O)Nc2ccccc2Br)c(-c2cccs2)n1,457*
CCCc1cc(NCc2ccccn2)n2c(nc3ccccc32)c1C#N,0
Cc1cc(C)n(CC(=O)n2c3ccccc3c3ccccc32)n1,-4
CCOC(=O)CNC(=O)CSc1nc2nc(C)c(Br)cc2[nH]1,-9
Cc1ccc(-c2cc(C(=O)N/N=C/c3c(C)nn(C)c3C)c3ccccc3n2)cc1C,5
CCN1CCN(c2ccc(S(=O)(=O)N3CCCC3)cn2)CC1,0
CCCn1cc(NC(=O)c2cc3n(n2)C(C(F)(F)F)CC(c2ccccc2)N3)cn1 (stereo not drawn),431*
c1ccc(CN2CCOCC2)cc1,-9
CNC(=S)N(Cc1cccs1)Cc1cc2cc(OC)c(OC)cc2[nH]c1=O,3
SMILES,Insulin prom act
CCOc1cccc(C(=O)N2CCCCC2c2cccnc2)c1 (stereo not drawn),164*
C=CCNCC(=O)NN=C(c1ccccc1)c1ccccc1,3
CCOC(=O)c1cc2sccc2n1Cc1ccccc1,0
COC(=O)Nc1ccccc1C(=O)N1CCC(O)(c2ccc(Cl)cc2)CC1,0
Cn1cc(/C=N/NC(=O)COc2ccccc2[N+](=O)[O-])c2ccccc21,-9
Cc1cccc(Nc2nc(NCc3ccco3)nc(N3CCOCC3)n2)c1,9
COc1ccc(C(=O)N(C)c2c(C)n(C)n(-c3ccccc3)c2=O)cc1OC,0
CCN(CC)c1ccc2c(Cl)c(Br)c(=O)oc2c1,133*
Cc1ccc(C(=O)c2cn[nH]c2-c2ccccc2O)cc1,0
O=S(=O)(c1cc(F)cc(F)c1)N1CCN(c2ncccn2)CC1,-7
CN1C(=O)/C(=C/c2ccccc2OCc2cccc(F)c2)N(C)C1=S,5
CCOC(=O)c1nnsc1Nc1ccc(C)c(C)c1,-7
CC(=O)C1=C(c2ccccc2)OC(N)=C(C#N)C1c1ccc(O)cc1 (stereo not drawn),-9
